Data: ChEMBL document CHEMBL1137541, “[(2-Phenylindol-3-yl)methylene]propanedinitriles inhibit the growth of breast cancer cells by cell cycle arrest in G(2)/M phase and apoptosis” (Bioorg Med Chem, 2007)
The source made the active and inactive calls. No cut-off for these calls is given here.

Tests used:
[1] = test system: MDA-MB-231; test: Antiproliferative activity against human MDA-MB-231 cells after 4 days by microplate assay; format: functional, cell-based; conditions: MDA-MB-231, 96 h
Summary of the method: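 Cells grown 2–3 days in 96-well plates (37 °C, 5% CO2), medium then replaced with compound-containing medium (controls 0.1% DMF), about 4 days' exposure. Fixed with 1% glutaric dialdehyde, stained with 0.02% crystal violet for 25 min, dye extracted with 70% EtOH, OD read at 578 nm; initial density from fixed wells. IC50 from 16–24 replicates per experiment.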

[2] = test system: MCF7; test: Antiproliferative activity against human MCF7 cells after 5 days by microplate assay; format: functional, cell-based; conditions: MCF7, 120 h
Summary of the method: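 MCF-7 cells in EMEM with sodium pyruvate, gentamycin, NaHCO3, phenol red, 10% FCS; grown 2–3 days in 96-well plates, then medium with compound (0.1% DMF in controls) for 5 days. Glutaric dialdehyde fixation, 0.02% crystal violet staining, 70% EtOH extraction, OD 578 nm. Initial density from fixed wells. IC50; mean of two independent experiments, 16–24 replicates.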

[3] = test system: HL-60 (Homo sapiens); test: Inhibition of cell growth in human HL-60 cells after 48 hrs by MTT assay; conditions: HL-60, 48 h
[4] = test system: HL-60 (Homo sapiens); test: Induction of apoptosis in human HL-60 cells assessed as increase in caspase 3 activation at 1 uM after 24 hrs
[5] = test system: HL-60 (Homo sapiens); test: Induction of apoptosis in human HL-60 cells assessed as increase in caspase 9 activation at 1 uM after 24 hrs
[6] = test system: A-431; test: Inhibition of cell growth in human A431 cells after 3 days by microplate assay; format: functional, cell-based; conditions: A-431, 72 h
Summary of the method: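 A-431 vulva carcinoma cells, crystal violet microplate protocol as for MDA-MB 231 but with 5% FCS; 3 days' exposure, 0.1% DMF controls. Fixation with glutaric dialdehyde, 0.02% crystal violet, 70% EtOH extraction, OD 578 nm. IC50, mean of four independent experiments with 16–24 replicates ± SD.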

[7] = organism: Bos taurus; test: Inhibition of temperature-induced tubulin polymerization of calf brain at 40 uM; design: scale not given: the % may be the effect or the level left
Summary of the method: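 Calf brain tubulin purified by temperature-dependent polymerization cycles, then depolymerized at 0 °C in PEMG buffer. Supernatant preincubated 15 min at 37 °C with compound (40 µM, DMSO), chilled, and GTP added. Polymerization started by shifting from 2 °C to 37 °C, followed by absorbance at 350 nm over 20 min. Reported relative to inhibitor-free controls (100%).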

[8] = test system: MDA-MB-231; test: Cell cycle arrest in MDA-MB-231 cells by accumulation at G2/M phase at 0.01 uM after 24 hrs by flow cytometry; format: functional, cell-based; conditions: Homo sapiens
Summary of the method: (§1)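 Cells grown to 70–80% confluence in flasks and exposed 24 h to compound in DMF (0.1% final), one flask per concentration. Trypsinized, fixed in ice-cold 70% EtOH, DNA extraction buffer 5 min, propidium iodide staining ≥30 min at room temperature. Flow cytometry of 8,000–15,000 events; percentages of sub-G1, G1/G0, S, G2/M cells; representative of two experiments.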

[9] = test system: MDA-MB-231; test: Cell cycle arrest in MDA-MB-231 cells by accumulation at G2/M phase at 0.1 uM after 24 hrs by flow cytometry; format: functional, cell-based; conditions: Homo sapiens; summary of the method: as §1
[10] = Antitumor activity against MXT cells xenografted B2D2F1 mouse at 10 mg/kg, sc relative to control; format: functional; conditions: route subcutaneous
Summary of the method: (§2)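 Hormone-resistant MXT tumor pieces (1 mm³) transplanted into 8- to 9-week-old female B2D2F1 mice, groups of 6–8, randomly assigned. Compound given subcutaneously three times per week for two weeks. Tumor area compared with untreated controls (T/C × 100). Body weight change taken between first and last treatment day.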

[11] = Antitumor activity against MXT cells xenografted B2D2F1 mouse at 30 mg/kg, sc relative to control; format: functional; conditions: route subcutaneous; summary of the method: as §2
[12] = test system: Mus musculus; test: Effect on body weight in MXT cells xenografted B2D2F1 mouse at 10 mg/kg, sc; format: functional; conditions: route subcutaneous; summary of the method: as §2
[13] = test system: Mus musculus; test: Effect on body weight in MXT cells xenografted B2D2F1 mouse at 30 mg/kg, sc; format: functional; conditions: route subcutaneous; summary of the method: as §2
[14] = test system: MDA-MB-231; test: Cell cycle arrest in MDA-MB-231 cells by accumulation at G2/M phase at 0.5 uM after 24 hrs by flow cytometry; format: functional, cell-based; conditions: Homo sapiens; summary of the method: as §1
[15] = test system: MDA-MB-231; test: Cell cycle arrest in MDA-MB-231 cells by accumulation at G2/M phase at 1.0 uM after 24 hrs by flow cytometry; format: functional, cell-based; conditions: Homo sapiens; summary of the method: as §1

IC50 [1] [nM]	IC50 [2] [nM]	Structure (SMILES)	other results
56	150	CCCCc1ccc2[nH]c(-c3ccc(C(F)(F)F)cc3)c(C=C(C#N)C#N)c2c1	IC50 [3]: 70 nM; Activity [4]: Active; Activity [5]: Active
26	13	CCCCc1ccc2[nH]c(-c3ccc(OC)cc3)c(C=C(C#N)C#N)c2c1	
150	68	CCCCCCc1ccc2[nH]c(-c3ccc(C(F)(F)F)cc3)c(C=C(C#N)C#N)c2c1	
400	310	COc1ccc(-c2[nH]c3ccc(F)cc3c2C=C(C#N)C#N)cc1	
76	200	CCCCc1ccc2[nH]c(-c3ccc(CC)cc3)c(C=C(C#N)C#N)c2c1	
260	300	COc1ccc(-c2[nH]c3cc(OC)ccc3c2C=C(C#N)C#N)cc1	
180	250	COc1ccc2c(C=C(C#N)C#N)c(-c3ccc(C)cc3)[nH]c2c1	
42	76	CCCCCc1ccc2[nH]c(-c3ccc(OC)cc3)c(C=C(C#N)C#N)c2c1	IC50 [3]: 41 nM; Activity [4]: Active; Activity [5]: Active
47	43	COc1ccc(-c2[nH]c3cc(F)ccc3c2C=O)cc1	IC50 [6]: 180 nM; Activity [7]: 8%
4.5		CC[C@]1(O)C[C@H]2CN(CCc3c([nH]c4ccccc34)[C@@](C(=O)OC)(c3cc4c(cc3OC)N(C=O)[C@H]3[C@@](O)(C(=O)OC)[C@H](OC(C)=O)[C@]5(CC)C=CCN6CC[C@]43[C@@H]65)C2)C1 [VINCRISTINE]	Activity [8]: Active; Activity [9]: Active
470	180	COc1ccc(-c2[nH]c3ccccc3c2C=O)cc1	IC50 [6]: 210 nM; Activity [7]: 3%
65	100	CCCCc1ccc2[nH]c(-c3ccc(C)cc3)c(C=C(C#N)C#N)c2c1	
210	310	COc1ccc(-c2[nH]c3ccc(C(C)C)cc3c2C=C(C#N)C#N)cc1	
78	100	CCCCCc1ccc2[nH]c(-c3ccc(C(F)(F)F)cc3)c(C=C(C#N)C#N)c2c1	
720	770	COc1ccc(-c2[nH]c3ccccc3c2C=C(C#N)C#N)cc1	
430	190	N#CC(C#N)=Cc1c(-c2ccccc2)[nH]c2ccccc12	
590	340	COc1ccc(-c2[nH]c3ccc(OC)cc3c2C=C(C#N)C#N)cc1	
420	650	O=Cc1c(-c2ccccc2)[nH]c2ccccc12 [2-PHENYL-1H-INDOLE-3-CARBALDEHYDE]	IC50 [6]: 760 nM; Activity [7]: 98%
280	220	COc1ccc(-c2[nH]c3cc(F)ccc3c2C=C(C#N)C#N)cc1	Activity [10]: 74%; Activity [11]: 56%; Activity [12]: 3.6%; Activity [13]: 2.3%
280	200	COc1ccc(-c2[nH]c3ccc(C)cc3c2C=C(C#N)C#N)cc1	
		COc1cc([C@@H]2c3cc4c(cc3[C@@H](O[C@@H]3O[C@@H]5CO[C@@H](C)O[C@H]5[C@H](O)[C@H]3O)[C@H]3COC(=O)[C@H]23)OCO4)cc(OC)c1O [ETOPOSIDE]	IC50 [3]: 315 nM
46	25	CCCCCCc1ccc2[nH]c(-c3ccc(OC)cc3)c(C=C(C#N)C#N)c2c1	Activity [9]: Active; Activity [14]: Active; Activity [15]: Active
83	190	CCCc1ccc2[nH]c(-c3ccc(OC)cc3)c(C=C(C#N)C#N)c2c1	
75	200	COc1ccc(-c2[nH]c3cc(Cl)c(C)cc3c2C=C(C#N)C#N)cc1	
260	180	COc1ccc(-c2[nH]c3ccc(OC)cc3c2C=O)cc1	IC50 [6]: 200 nM; Activity [7]: 7%
